We go through five molecules from PMC4011915 (mAbs, 2014).

This assay relates to 9F mAb. Nature of the assay: Immunoblot of 3xFLAG-tagged aldolase C fragments in Neuro2a lysates with 9F mAb. The format is binding, mouse. The following applies: Neuro2a total protein lysates; 15% SDS-PAGE; 9F 1:1000; ECL. A digest of the protocol: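 Neuro2a cells were plated without antibiotics to reach 70–90% confluence, transfected with lipofectamine 2000, given fresh medium at 6h and grown 48h at 37 °C. Lysis was 30 min on ice in 50mM Tris-HCl pH 7.5, 150mM NaCl, 0.1% Triton X-100 and 0.5 mM PMSF, cleared at 16000xg. Blots went onto nitrocellulose, blocked 1h in 5% milk/T-PBS. Primary 1h RT or overnight 4 °C; HRP anti-mouse 1:5000, 45min. α-tubulin loading control.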
Background: A western blot detects proteins with antibodies after separation by electrophoresis.

B1: Clone 1B: 3xFLAG-tagged human aldolase C aa 101-210, 16 kDa (protein, UniProt P09972 101-210, looked up, fragment)
chain: KGIVVGIKVDKGVVPLAGTDGETTTQGLDGLSERCAQYKKDGADFAKWRCVLKISERTPSALAILENANVLARYASICQQNGIVPIVEPEILPDGDHDLKRCQYVTEKVL
modifications: 3xFLAG tag
As to B1, the “recognition of 3xFLAG-tagged aldolase C fragment by 9F mAb” value (“recognition” below) is reported as “detected Clone 1A (15kDa) but not Clone 1B”.

B2: full-length: 3xFLAG-tagged human aldolase C aa 1-364, 43 kDa (protein, UniProt P09972 1-364, looked up)
chain: MPHSYPALSAEQKKELSDIALRIVAPGKGILAADESVGSMAKRLSQIGVENTEENRRLYRQVLFSADDRVKKCIGGVIFFHETLYQKDDNGVPFVRTIQDKGIVVGIKVDKGVVPLAGTDGETTTQGLDGLSERCAQYKKDGADFAKWRCVLKISERTPSALAILENANVLARYASICQQNGIVPIVEPEILPDGDHDLKRCQYVTEKVLAAVYKALSDHHVYLEGTLLKPNMVTPGHACPIKYTPEEIAMATVTALRRTVPPAVPGVTFLSGGQSEEEASFNLNAINRCPLPRPWALTFSYGRALQASALNAWRGQRDNAGAATEEFIKRAEVNGLAAQGKYEGSGEDGGAAAQSLYIANHAY
modifications: full-length 3xFLAG tag
Consider B2, for which the “recognition” value is reported as “recognized”.

B3: Clone 2: 3xFLAG-tagged human aldolase C aa 101-300, 25 kDa (protein, UniProt P09972 101-300, looked up, fragment)
chain: KGIVVGIKVDKGVVPLAGTDGETTTQGLDGLSERCAQYKKDGADFAKWRCVLKISERTPSALAILENANVLARYASICQQNGIVPIVEPEILPDGDHDLKRCQYVTEKVLAAVYKALSDHHVYLEGTLLKPNMVTPGHACPIKYTPEEIAMATVTALRRTVPPAVPGVTFLSGGQSEEEASFNLNAINRCPLPRPWALTF
modifications: 3xFLAG tag
Consider B3, for which the “recognition” value is given as “absence of ECL signal”.

B4: Clone 1: 3xFLAG-tagged human aldolase C aa 1-210, 26 kDa (protein, UniProt P09972 1-210, looked up, fragment)
chain: MPHSYPALSAEQKKELSDIALRIVAPGKGILAADESVGSMAKRLSQIGVENTEENRRLYRQVLFSADDRVKKCIGGVIFFHETLYQKDDNGVPFVRTIQDKGIVVGIKVDKGVVPLAGTDGETTTQGLDGLSERCAQYKKDGADFAKWRCVLKISERTPSALAILENANVLARYASICQQNGIVPIVEPEILPDGDHDLKRCQYVTEKVL
modifications: 3xFLAG tag
Regarding B4, the “recognition” value is listed as “recognized”.

B5: Clone 1A: 3xFLAG-tagged human aldolase C aa 1-100, 15 kDa (protein, UniProt P09972 1-100, looked up, fragment)
chain: MPHSYPALSAEQKKELSDIALRIVAPGKGILAADESVGSMAKRLSQIGVENTEENRRLYRQVLFSADDRVKKCIGGVIFFHETLYQKDDNGVPFVRTIQD
modifications: 3xFLAG tag
Regarding B5, the “recognition” value is given as “detected”.
